Data: ChEMBL document CHEMBL3856229, “Hybrid Antibiotic Overcomes Resistance in P. aeruginosa by Enhancing Outer Membrane Penetration and Reducing Efflux” (J Med Chem, 2016)
The source made the active and inactive calls. The calls are words filed in the database; no cut-off is given here.

Key:
Format in all cases: functional
Pseudomonas aeruginosa [1] = experiment: Antibacterial activity against multidrug-resistant/tobramycin-susceptible Pseudomonas aeruginosa isolate 83182
Pseudomonas aeruginosa [2] = experiment: Antibacterial activity against extremely drug-resistant Pseudomonas aeruginosa isolate 104354 infected in Galleria mellonella assessed as larvae survival at 75 mg/kg administered as single dose measured after 96 hrs; conditions: isolate 104354, 96 h
Procedure, shortened: (§1)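 Galleria mellonella larvae were infected with 10^6 CFU of XDR P. aeruginosa #104354, resistant to all antipseudomonal classes except colistin. A single injected drug dose was given 2 h post-infection: 50 mg/kg with survival read at 24 h, or 75 mg/kg with survival read at 96 h. Controls were infected untreated larvae and PBS-injected larvae. Two independent experiments of 15 larvae each (n = 30).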

Pseudomonas aeruginosa [3] = experiment: Antibacterial activity against Pseudomonas aeruginosa PAO1 assessed as fractional inhibitory concentration index after 18 hrs in presence of minocycline by checkerboard method
Procedure, shortened: (§2)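 Checkerboard combinations of the hybrid with each partner antibiotic were tested against P. aeruginosa PAO1. Interaction is expressed as the fractional inhibitory concentration (FIC) index: ≤0.5 means synergy, 1–2 no interaction, ≥4 antagonism.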

[4] = Selectivity ratio of MIC for Pseudomonas aeruginosa PAO1 to MIC for Pseudomonas aeruginosa PAO750
Procedure, shortened: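 MICs were measured in PAO1 and in PAO750. PAO750 is a PAO1 derivative lacking the MexAB-OprM, MexCD-OprJ, MexEF-OprN, MexJK and MexXY efflux pumps and the outer membrane protein OpmH.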

Escherichia coli [5] = experiment: Antibacterial activity against fluoroquinolone resistant Escherichia coli isolate 85332 harboring beta-lactamase CTX-M-14/TEM-1
Pseudomonas aeruginosa [6] = experiment: Antibacterial activity against multidrug-resistant/tobramycin-susceptible Pseudomonas aeruginosa isolate 86141
Pseudomonas aeruginosa [7] = experiment: Antibacterial activity against multidrug/extremely drug-resistant/pandrug-resistant Pseudomonas aeruginosa isolate PA259-96918 in presence of <= 4 ug/ml of moxifloxacin (reference value: 2 ug/ml)
Pseudomonas aeruginosa [8] = experiment: Antibacterial activity against multidrug-resistant/tobramycin-susceptible Pseudomonas aeruginosa isolate 80621
Pseudomonas aeruginosa [9] = experiment: Antibacterial activity against pandrug-resistant Pseudomonas aeruginosa isolate 101243
Pseudomonas aeruginosa [10] = experiment: Antibacterial activity against multidrug-resistant/tobramycin-susceptible Pseudomonas aeruginosa isolate 86067
Escherichia coli [11] = experiment: Antibacterial activity against fluoroquinolone resistant Escherichia coli isolate 80960 harboring beta-lactamase CTX-M-15/TEM-1
Pseudomonas aeruginosa [12] = experiment: Antibacterial activity against multidrug/extremely drug-resistant/colistin-susceptible Pseudomonas aeruginosa isolate 264-104354
Pseudomonas aeruginosa [13] = experiment: Antibacterial activity against multidrug-resistant/tobramycin-susceptible Pseudomonas aeruginosa isolate 85322
Escherichia coli [14] = experiment: Antibacterial activity against of wild-type Escherichia coli isolate 79768
Acinetobacter baumannii = experiment: Antibacterial activity against Acinetobacter baumannii isolate CAN-ICU 63169 after 24 hrs by microtitre broth dilution method; conditions: isolate CAN-ICU 63169, 24 h
Pseudomonas aeruginosa [15] = experiment: Induction of inner membrane permeabilization in Pseudomonas aeruginosa PAO1 assessed as accumulation of propidium iodide at 8 ug/ml after 3 to 4 hrs by fluorescence microscopy
Procedure, shortened: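 PAO1 cells were treated with 8 µg/mL for 3 h at 37 °C, then stained with the membrane-impermeable nucleic-acid dye propidium iodide. Fluorescence microscopy and DIC imaging were compared against untreated cells.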

Pseudomonas aeruginosa [16] = experiment: Bactericidal activity against Pseudomonas aeruginosa PAO1 at 2 times MIC up to 24 hrs by time-kill kinetic study
Procedure, shortened: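 PAO1 was grown in MH broth with varying concentrations of the test agent; colistin at its MIC served as comparator. Viable counts (CFU) were followed up to 24 h. There were three independent experiments, and each point is the mean of three determinations ± SEM.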

Pseudomonas aeruginosa [17] = experiment: Antibacterial activity against multidrug-resistant/tobramycin-susceptible Pseudomonas aeruginosa isolate 79199
[18] = test system: Stenotrophomonas maltophilia; experiment: Antibacterial activity against Stenotrophomonas maltophilia isolate CAN-ICU 62584 after 24 hrs by microtitre broth dilution method; conditions: isolate CAN-ICU 62584, 24 h
Escherichia coli [19] = experiment: Antibacterial activity against fluoroquinolone resistant Escherichia coli isolate 90087 harboring beta-lactamase CTX-M-15/OXA-1
Pseudomonas aeruginosa [20] = experiment: Antibacterial activity against pandrug-resistant Pseudomonas aeruginosa isolate 91433 in presence of <= 4 ug/ml of moxifloxacin (reference value: 8 ug/ml)
Pseudomonas aeruginosa [21] = experiment: Antibacterial activity against multidrug/extremely drug-resistant/colistin-susceptible Pseudomonas aeruginosa isolate 100036
Pseudomonas aeruginosa [22] = experiment: Antibacterial activity against Pseudomonas aeruginosa ATCC 27853 after 24 hrs by microtitre broth dilution method; conditions: ATCC 27853, 24 h
Pseudomonas aeruginosa [23] = experiment: Antibacterial activity against multidrug/extremely drug-resistant Pseudomonas aeruginosa isolate PA259-96918 in presence of <= 4 ug/ml of ciprofloxacin (reference value: 2 ug/ml)
Pseudomonas aeruginosa [24] = experiment: Antibacterial activity against Pseudomonas aeruginosa PAO1 assessed as fractional inhibitory concentration index after 18 hrs in presence of meropenem by checkerboard method; procedure, shortened: as §2
Pseudomonas aeruginosa [25] = experiment: Potentiation of ciprofloxacin induced antibacterial activity against multidrug/extremely drug-resistant Pseudomonas aeruginosa isolate PA259-96918 assessed as ciprofloxacin MIC at <= […] ug/ml (reference value: […] ug/ml)
Pseudomonas aeruginosa [26] = experiment: Antibacterial activity against multidrug/extremely drug-resistant Pseudomonas aeruginosa isolate PA264-104354 in presence of <= 4 ug/ml of moxifloxacin (reference value: 4 ug/ml)
Pseudomonas aeruginosa [27] = experiment: Antibacterial activity against multidrug/extremely drug-resistant/colistin-susceptible Pseudomonas aeruginosa isolate 259-96918
Pseudomonas aeruginosa [28] = experiment: Antibacterial activity against Pseudomonas aeruginosa PAO1 assessed as fractional inhibitory concentration index after 18 hrs in presence of vancomycin by checkerboard method; procedure, shortened: as §2
Pseudomonas aeruginosa [29] = experiment: Potentiation of ciprofloxacin induced antibacterial activity against pandrug-resistant Pseudomonas aeruginosa isolate 101243 assessed as ciprofloxacin MIC at <= […] ug/ml (reference value: 2 ug/ml)
Pseudomonas aeruginosa [30] = experiment: Antibacterial activity against multidrug/extremely drug-resistant/colistin-susceptible Pseudomonas aeruginosa isolate 260-97103
Pseudomonas aeruginosa [31] = experiment: Antibacterial activity against multidrug/extremely drug-resistant/colistin-susceptible Pseudomonas aeruginosa isolate 262-101856
Staphylococcus aureus = experiment: Antibacterial activity against methicillin-resistant Staphylococcus aureus ATCC 33592 after 24 hrs by microtitre broth dilution method; conditions: ATCC 33592, 24 h
Enterococcus faecium = experiment: Antibacterial activity against Enterococcus faecium ATCC 27270 after 24 hrs by microtitre broth dilution method; conditions: ATCC 27270, 24 h
Pseudomonas aeruginosa [32] = experiment: Antibacterial activity against extremely drug-resistant Pseudomonas aeruginosa isolate 104354 infected in Galleria mellonella assessed as larvae survival at 50 mg/kg administered as single dose measured after 24 hrs (reference value: 27 %); conditions: isolate 104354, 24 h; procedure, shortened: as §1
Pseudomonas aeruginosa [33] = experiment: Antibacterial activity against Pseudomonas aeruginosa PAO1 assessed as fractional inhibitory concentration index after 18 hrs in presence of ceftazidime by checkerboard method; procedure, shortened: as §2
Pseudomonas aeruginosa [34] = experiment: Antibacterial activity against multidrug/extremely drug-resistant Pseudomonas aeruginosa isolate PA262-101856 in presence of <= 4 ug/ml of ciprofloxacin (reference value: 4 ug/ml)

For `COc1c(N2C[C@@H]3CCCN(CCCCCCCCCCCCO[C@@H]4[C@@H](O[C@H]5O[C@H](CO)[C@@H](O)[C@H](N)[C@H]5O)[C@H](N)C[C@H](N)[C@H]4O[C@H]4O[C@H](CN)[C@@H](O)C[C@H]4N)[C@@H]3C2)c(F)cc2c(=O)c(C(=O)O)cn(C3CC3)c12.Cl.Cl.Cl.Cl.Cl`, the MIC (Pseudomonas aeruginosa [1]) was 8 µg/mL, the survival at 75 mg/kg (Pseudomonas aeruginosa [2]) was 20% and the “fractional inhibitory concentration index (FICI)” value (Pseudomonas aeruginosa [3]) was 0.15. For the same compound, the Selectivity ratio [4] was 8, the MIC (Escherichia coli [5]) was at least 64 µg/mL and the MIC (Pseudomonas aeruginosa [6]) was 4 µg/mL. The MIC (Pseudomonas aeruginosa [7]) was under 1 µg/mL, the MIC (Pseudomonas aeruginosa [8]) was 8 µg/mL and the MIC (Pseudomonas aeruginosa [9]) was 8 µg/mL. For the same compound, the MIC (Pseudomonas aeruginosa [10]) was 4 µg/mL, the MIC (Escherichia coli [11]) was at least 64 µg/mL and the MIC (Pseudomonas aeruginosa [12]) was 4 µg/mL. For the same compound, the MIC (Pseudomonas aeruginosa [13]) was 8 µg/mL, the MIC (Escherichia coli [14]) was at most 2 µg/mL and the MIC (Acinetobacter baumannii) was 16 µg/mL. The Activity (Pseudomonas aeruginosa [15]) was “Active”, the Activity (Pseudomonas aeruginosa [16]) was “Active” and the MIC (Pseudomonas aeruginosa [17]) was 8 µg/mL. It also gave an MIC [18] of 32 µg/mL, an MIC (Escherichia coli [19]) of at least 64 µg/mL and an MIC (Pseudomonas aeruginosa [20]) of under 1 µg/mL. The MIC (Pseudomonas aeruginosa [21]) was 8 µg/mL, the MIC (Pseudomonas aeruginosa [22]) was 4 µg/mL and the MIC (Pseudomonas aeruginosa [23]) was under 0.5 µg/mL. The “fractional inhibitory concentration index (FICI)” value (Pseudomonas aeruginosa [24]) was 2, the MIC (Pseudomonas aeruginosa [25]) was under 1 µg/mL and the MIC (Pseudomonas aeruginosa [26]) was under 1 µg/mL. The MIC (Pseudomonas aeruginosa [27]) was 2 µg/mL, the “fractional inhibitory concentration index (FICI)” value (Pseudomonas aeruginosa [28]) was 0.26 and the MIC (Pseudomonas aeruginosa [29]) was 0.06 µg/mL. It also gave an MIC (Pseudomonas aeruginosa [30]) of 1 µg/mL, an MIC (Pseudomonas aeruginosa [31]) of 4 µg/mL and an MIC (Staphylococcus aureus) of 1 µg/mL. The MIC (Enterococcus faecium) was 16 µg/mL, the survival at 50 mg/kg (Pseudomonas aeruginosa [32]) was 100% and the “fractional inhibitory concentration index (FICI)” value (Pseudomonas aeruginosa [33]) was 0.37. For the same compound, the MIC (Pseudomonas aeruginosa [34]) was under 0.5 µg/mL.
